From PubChem
Apaf-1 act = activators of human Apaf-1 apoptosome; O14727; 330,000 tested, 0.31% active; Apaf-1 apoptosome caspase-3 activation, DEVD-Rh110 fluorescence; hits give low values; activity change, negative = activation, % at 20 µM;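 active = activity change at or below -40% at 20 µM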
Target sequence (O14727 whole entry, looked up): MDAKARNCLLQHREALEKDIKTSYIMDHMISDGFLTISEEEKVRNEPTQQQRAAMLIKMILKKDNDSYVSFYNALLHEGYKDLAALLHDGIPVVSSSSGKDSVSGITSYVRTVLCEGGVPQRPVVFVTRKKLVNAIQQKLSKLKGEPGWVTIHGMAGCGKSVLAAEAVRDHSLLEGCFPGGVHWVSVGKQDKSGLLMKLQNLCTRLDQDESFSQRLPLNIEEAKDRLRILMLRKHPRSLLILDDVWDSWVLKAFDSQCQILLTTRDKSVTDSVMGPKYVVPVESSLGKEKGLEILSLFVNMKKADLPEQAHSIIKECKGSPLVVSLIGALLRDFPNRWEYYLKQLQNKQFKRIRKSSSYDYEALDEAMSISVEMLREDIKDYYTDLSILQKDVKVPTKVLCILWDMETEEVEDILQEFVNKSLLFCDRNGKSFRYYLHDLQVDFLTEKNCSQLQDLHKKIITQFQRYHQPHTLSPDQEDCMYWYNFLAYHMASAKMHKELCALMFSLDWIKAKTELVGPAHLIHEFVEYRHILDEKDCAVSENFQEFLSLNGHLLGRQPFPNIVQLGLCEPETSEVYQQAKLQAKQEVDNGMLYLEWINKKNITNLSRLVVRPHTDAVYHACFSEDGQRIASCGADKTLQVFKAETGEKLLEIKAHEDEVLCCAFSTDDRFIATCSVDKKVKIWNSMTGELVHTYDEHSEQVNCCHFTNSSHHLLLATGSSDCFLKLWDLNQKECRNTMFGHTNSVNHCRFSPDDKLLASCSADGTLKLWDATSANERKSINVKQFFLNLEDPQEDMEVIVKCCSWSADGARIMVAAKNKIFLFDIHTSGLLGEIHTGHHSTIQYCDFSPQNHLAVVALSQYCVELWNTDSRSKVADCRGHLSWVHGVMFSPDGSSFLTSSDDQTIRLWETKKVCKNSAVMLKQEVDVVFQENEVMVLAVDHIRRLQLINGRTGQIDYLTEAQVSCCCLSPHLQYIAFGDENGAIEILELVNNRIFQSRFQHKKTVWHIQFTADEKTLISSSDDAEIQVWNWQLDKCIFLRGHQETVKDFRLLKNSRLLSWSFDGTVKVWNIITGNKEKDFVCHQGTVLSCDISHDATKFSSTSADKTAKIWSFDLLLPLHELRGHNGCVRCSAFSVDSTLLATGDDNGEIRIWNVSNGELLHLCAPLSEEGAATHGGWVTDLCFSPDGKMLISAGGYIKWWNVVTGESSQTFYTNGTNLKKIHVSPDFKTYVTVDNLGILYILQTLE
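Material: reconstituted apoptosome of Apaf-1, cytochrome c, caspase-9, procaspase-3; times: 30 min preincubation, 50 min reaction, room temperature; measured by: fluorescence, 540 nm emission, 480 nm excitation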
Rh110 interf act = Rh110 signal interference in Apaf-1 activator counter-screen; Rh110 fluorescence interference, quenched caspase reaction, Ex480/Em540; fluorescence interference (activity change), % at 20 µM, hits read low; 980 tested, under 10 active; shares compounds with Apaf-1 act;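 active = mean activity change at or below -40% when tested at 20 µM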
Apaf-1 act conf = confirmation of human Apaf-1 activators. 980 tested, 5% active. shares compounds with Apaf-1 act. activity change, negative = activation, % at 20 µM. reconstituted apoptosome caspase-3 activity, DEVD-Rh110 fluorescence; hits give low values;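 active = mean activity change at or below -40%, meaning activation of 40% or more, at 20 µM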
Each line names hits and unclear results; the compound was inactive in the other large screens (follow-up assays come after a bar, where shown). A selection follows.

Cc1cccc(N(C(=O)Cn2nnc3ccccc32)C(C(=O)NCc2ccco2)c2ccncc2)c1 (stereo not given)	Apaf-1 act -47 | Rh110 interf act inactive | Apaf-1 act conf inactive
O=C(OCC(=O)N1CCC(c2ccccc2)=N1)c1ccc([N+](=O)[O-])s1	none
CN1C(C(=O)NCC2CC2)CC2Cn3c(nc4cc5ccccc5cc43)C21 (stereo not given)	none
C#CCOCCOCCOCCNc1nc(N2CCN(C(=O)[C@H](Cc3cc4ccccc4[nH]3)n3cc([C@@H](N)CC(C)C)nn3)CC2)nc(N2CCN(C(=O)[C@H](Cc3cc4ccccc4[nH]3)n3cc([C@@H](N)CC(C)C)nn3)CC2)n1	none
CCN(CC(=O)NCc1cccs1)C(=O)CCCOc1ccc(C(C)(C)C)cc1	none
Cc1c(O)cccc1C(=O)N[C@@H](CSc1ccccc1)[C@H](O)CN1C[C@H]2CCCC[C@H]2C[C@H]1C(=O)NC(C)(C)C	none
C#CCOCCOCCOCCNc1nc(N2CCN(C(=O)CCCCCCCCCCNC(=O)Cn3cc(C[C@@H](C)O)nn3)CC2)nc(N2CCN(C(=O)CCCCCCCCCCNC(=O)[C@@H]([C@H](C)CC)n3cc(CCCCCN)nn3)CC2)n1	none
CCOc1cccc2sc(N(CCCN(C)C)C(=O)c3ccc(S(=O)(=O)N(C)Cc4ccccc4)cc3)nc12	none
COc1ccc(C(=O)N2CCCCCC2)cc1OC1CCN(C(C)C)CC1	Apaf-1 act -68 | Rh110 interf act inactive | Apaf-1 act conf inactive
O=C1CSC(c2cccnc2)N1CC1CC1 (stereo not given)	Apaf-1 act -112 | Rh110 interf act inactive | Apaf-1 act conf inactive
COc1ccccc1C(C)NC(=O)C1CCN(S(=O)(=O)c2cccs2)CC1 (stereo not given)	Apaf-1 act -53 | Rh110 interf act inactive | Apaf-1 act conf inactive
Cc1c(C(=O)N2CCOCC2)c(S(=O)(=O)Nc2cccc(Br)c2)c(C)n1C	Apaf-1 act -43.6 | Rh110 interf act inactive | Apaf-1 act conf inactive
COC(C[C@H]1O[C@@H]1C(=O)[C@H](C)OCc1ccccc1)OC	none
O=C(c1ccc(-c2ccccc2Cl)o1)N1CCCC(C(F)(F)F)C1 (stereo not given)	none
CCN(CC(=O)Nc1c(F)cccc1F)C(=O)CNC(=O)c1ccc2c(c1)OCO2	none
Cc1cc(Nc2cccc(Cl)c2)nc(NCc2ccccc2)n1	none
COc1ccccc1-n1ccnc1SCC(=O)NCc1ccco1	Apaf-1 act -146 | Rh110 interf act inactive | Apaf-1 act conf inactive
COc1cccc(Cn2cnc3c(NS(=O)(=O)c4ccc(Cl)cc4Cl)c(C)c(C)cc32)c1	Apaf-1 act -66 | Rh110 interf act inactive | Apaf-1 act conf inactive
CCOC(=O)c1ccc(NC(=O)c2nn(C)cc2Br)cc1	Apaf-1 act -148.1 | Rh110 interf act inactive | Apaf-1 act conf inactive
Oc1c(Br)cc(Br)cc1C=Nc1ccc2[nH]ncc2c1	none
COc1ccc2c(c1)Cc1sc(NC(=O)c3ccccc3)nc1-2	none
CC(C)C[C@H]1CN=C(Nc2ccccc2)N1CC1CCC(C(C)(C)C)CC1 (stereo not given in full)	none
O=C(N/N=C/c1ccc(-c2ccccc2[N+](=O)[O-])o1)c1cccnc1	none
Fc1cccc(Cl)c1CNc1ccc(N2CCCC2)cc1	none
Oc1c(Br)cc(Br)cc1C=Nc1cccc2ncccc12	none
COc1cccc2nc3cc(C)c(C)cc3nc12	none
Fc1ccc(CN2CCSCC2)cc1Br	Apaf-1 act -115 | Rh110 interf act inactive | Apaf-1 act conf inactive
C[C@@]12CCC=C[C@H]1[C@H](c1ccc3ccccc3c1Br)N(Cc1ccccc1)C2=O	none
CCCCCCCCCCOC(=O)Cn1c(COc2ccc(OC)cc2)[n+](C)c2ccccc21	none
O/N=C/c1ccc2ccccc2n1	Apaf-1 act -50 | Rh110 interf act inactive | Apaf-1 act conf inactive
C#CCOCCOCCOCCNc1nc(N2CCN(C(=O)CCCCCCCCCCNC(=O)[C@H](CCCCN)n3cc(C[C@@H](C)CC)nn3)CC2)nc(N2CCN(C(=O)CCCCCCCCCCNC(=O)[C@@H]([C@H](C)O)n3cc(C)nn3)CC2)n1	none
O=C(c1ccco1)N1CCN(C(=O)c2cn(-c3ccccc3)nc2-c2ccc(F)cc2)CC1	none
Cn1nc(-c2ccc(Cl)cc2)c2cc(C(=O)NCCCN3CCCC3)sc21	none
CC(C)(C)c1ccc(/C=C(\C#N)C(=O)Nc2ccccn2)cc1	Apaf-1 act -186 | Rh110 interf act inactive | Apaf-1 act conf inactive
O=C(Oc1ccc[nH]c1=O)c1cc([N+](=O)[O-])cc([N+](=O)[O-])c1	none
CN(CC(=O)Nc1ccc2c(c1)OCCO2)S(=O)(=O)c1cccc2cccnc12	Apaf-1 act -115 | Rh110 interf act inactive | Apaf-1 act conf inactive
CCCCCCCCCCOC(=O)Cn1c(COc2cccc(C)c2)[n+](C)c2ccccc21	none
Cc1ccccc1NC(=O)C1CC(Cl)=CCC1C(=O)O (stereo not given)	Apaf-1 act -111 | Rh110 interf act inactive | Apaf-1 act conf inactive
Cc1ccc2[nH]c3c(c2c1)CN(C(=O)CN1CCCc2ccccc21)CC3	none
CCN(Cc1ccccc1)C(=O)C1CCC(CNc2c(N3CCOCC3)c(=O)c2=O)CC1 (stereo not given)	Apaf-1 act -410.3 | Rh110 interf act inactive | Apaf-1 act conf inactive
C#CCOCCOCCOCCNc1nc(N2CCN(C(=O)CCCCCCCCCCNC(=O)Cn3cc(CCCCCN)nn3)CC2)nc(N2CCN(C(=O)CCCCCCCCCCNC(=O)[C@H]([C@@H](C)CC)n3cc(CCCCCN)nn3)CC2)n1	none
Cc1noc(C)c1S(=O)(=O)N1CCCC(C(=O)NCC2CCCO2)C1 (stereo not given)	Apaf-1 act -89.4 | Rh110 interf act inactive | Apaf-1 act conf inactive
Cc1ccc2c(CN3CCCCC3C)cc(=O)oc2c1C (stereo not given)	Apaf-1 act -50 | Rh110 interf act inactive | Apaf-1 act conf inactive
CCn1cc(C(=O)Nc2ccc(NC(=O)c3ccco3)cc2)c(=O)c2ccc(C)nc21	Apaf-1 act -59 | Rh110 interf act inactive | Apaf-1 act conf inactive
Nc1ccccc1C(=O)Nc1cccc2ccccc12	Apaf-1 act -114 | Rh110 interf act inactive | Apaf-1 act conf inactive
C[C@H](CCC(=O)O)[C@H]1CC[C@H]2[C@@H]3[C@H](O)C[C@@H]4C[C@H](O)CC[C@]4(C)[C@H]3C[C@H](O)[C@]12C	none
CC(=O)N1CCN(C(=S)NC(=O)C23CC4CC(CC(C4)C2)C3)CC1	none
C#CCOCCOCCOCCNc1nc(N2CCN(C(=O)CCCCCCCCCCNC(=O)[C@H]([C@@H](C)CC)n3cc(CCCCN=C(N)N)nn3)CC2)nc(N2CCN(C(=O)CCCCCCCCCCNC(=O)[C@@H]([C@H](C)O)n3cc(C)nn3)CC2)n1	none
CCN(Cc1ccccc1)C(=O)c1cccc(S(=O)(=O)N2CCN(c3ccc(F)cc3)CC2)c1	none
COc1ccc(O)c(C(=O)c2cc(C#N)c(=O)n(-c3c(C)n(C)n(-c4ccccc4)c3=O)c2)c1	Apaf-1 act -40 | Rh110 interf act inactive | Apaf-1 act conf inactive
COc1ccc([N+](=O)[O-])cc1NC1C2CC3CC(C2)CC1C3 (stereo not given)	Apaf-1 act -522 | Rh110 interf act inactive | Apaf-1 act conf inactive
COc1cccc(N2CCN(CC(=O)Nc3ccccc3C(=O)NCCc3ccccc3)CC2)c1	none
O=C1N=C(N2CCN(Cc3ccccc3)CC2)S/C1=C/c1cccs1	Apaf-1 act -408.0 | Rh110 interf act inactive | Apaf-1 act conf inactive
COc1ccc(OC)c(S(=O)(=O)Oc2ccc(N)c3ccccc23)c1	none
Cc1ccccc1NC(=O)NC1CCCCCCC1	Apaf-1 act -63 | Rh110 interf act inactive | Apaf-1 act conf inactive
O=S(=O)(NCC(c1ccccc1)N1CCNCC1)c1ccc(Cl)cc1 (stereo not given)	none
C[C@H](CO)N1C[C@H](C)[C@@H](CN(C)Cc2ccc(-c3ccccc3)cc2)Oc2c(NC(=O)Cc3ccccc3)cccc2C1=O	none
O=C(c1ccco1)N1CCN(C(c2ccccc2)c2nnnn2Cc2cccs2)CC1 (stereo not given)	Apaf-1 act -107 | Rh110 interf act inactive | Apaf-1 act conf inactive
COc1cccc(NC(=S)NC(=O)c2cncc(Br)c2)c1	Apaf-1 act -318 | Rh110 interf act inactive | Apaf-1 act conf inactive
